# Screening data from PubChem BioAssay.
# A selection: hits, their analogues and other compounds. The true share with any hit is near 1.9%.
# SKN-1 block = inhibitors of C. elegans SKN-1. C. elegans VP596 Pgst-4::GFP/RFP ratio, acrylamide-induced, 24 h. inhibition, % at 21.8 µM. hit rate 0.49% among 360,000. AID 624304;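 active = interference check ratio from 0.5 to 1.5 plus GFP to RFP signal ratio inhibition reaching or exceeding a fixed threshold, cut at about 30% in these data, passing the limit was not always enough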
# NR2E3 ag-1 = activates human NR2E3 receptor. Q9Y5X4. CHO-S Gal4-NCOR/VP16-NR2E3 two-hybrid, luciferase. inhibition of corepressor binding, % at 3.98 µM. hit rate 0.35% among 360,000;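 active = inhibition above the mean of all tested compounds plus 3 SD, cut at about 70% in these data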;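 also: 0% = DMSO with NR2E3 transfected cells and 100% = cells lacking NR2E3 construct; higher means lower luciferase signal from less NR2E3 corepressor binding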
# NR1D1 modulator = Rev-erb alpha (human) modulation. Rev-erbα–FITC-DNA binding, fluorescence polarization, 90 min. activity, % at 10 µM. hit rate 0.79% among 370,000. AID 1259318;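 active = activity above about 14%, limit read from the data; passing the limit was not always enough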;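 also: 0% = DMSO wells with 35 nM protein and 100% = DMSO wells with 750 nM protein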
# Target sequence (P20393 whole entry, looked up): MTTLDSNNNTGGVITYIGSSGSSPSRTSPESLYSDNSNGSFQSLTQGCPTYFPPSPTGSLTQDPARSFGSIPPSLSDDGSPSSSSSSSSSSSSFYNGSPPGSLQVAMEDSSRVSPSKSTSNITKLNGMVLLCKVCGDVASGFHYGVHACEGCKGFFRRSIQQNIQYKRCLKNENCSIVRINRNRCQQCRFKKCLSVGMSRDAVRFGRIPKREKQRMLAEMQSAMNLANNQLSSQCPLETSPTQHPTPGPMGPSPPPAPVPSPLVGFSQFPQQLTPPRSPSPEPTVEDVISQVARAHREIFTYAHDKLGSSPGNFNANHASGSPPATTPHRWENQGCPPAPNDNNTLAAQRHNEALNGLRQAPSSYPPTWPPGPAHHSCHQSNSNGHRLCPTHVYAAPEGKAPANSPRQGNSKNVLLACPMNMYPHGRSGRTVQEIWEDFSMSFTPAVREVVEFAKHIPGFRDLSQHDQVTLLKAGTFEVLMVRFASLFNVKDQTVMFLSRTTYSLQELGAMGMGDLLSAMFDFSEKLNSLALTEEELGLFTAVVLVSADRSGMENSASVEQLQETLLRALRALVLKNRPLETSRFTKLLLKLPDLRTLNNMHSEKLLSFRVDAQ
# MT1-MMP act inh = blocks activation of human MT1-MMP; P50281; HT1080 RFP-PRO-GFP cells, GFP/RFP ratio fluorescence, overnight; percent of plate control window, DMSO zero; GFP/RFP ratio change, % at 20 µM; hit rate 0.061% among 360,000; AID 651647;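 active = GFP/RFP ratio change of at least 30% with cell ATP level not reduced by more than half and red fluorescence within 50% of control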
#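 Compound: 20 µM single dose, 1% DMSO / System: HT1080 RFP-PRO-GFP cells / Controls: DMSO and RFP-L50D-GFP cell wells / Read-out basis: GFP/RFP fluorescence ratio / Schedule: overnight compound exposure at 37 °C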
# PG9 binder = binds the HIV-1 gp120 antibody PG9 | TR-FRET gp120-PG9 antibody binding | inhibition, % at 6.7 µM | AID 624416 | hit rate 0.43% among 360,000; in the data active = inhibition above about 8.5%
# NR2E3 ag-2 = NR2E3 (human) agonism; inhibition of corepressor binding, % at 4.78 µM; GST-NR2E3/biotin-RetCOR TR-FRET, 1536-well; Q9Y5X4; hit rate 0.12% among 320,000; AID 2300;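 active = percent inhibition above the cutoff of mean plus 3 SD of all tested compounds, set per screening campaign, cut at about 20% in these data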;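 also: 0% = DMSO wells and 100% = biotin wells as full block of FRET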
#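 Test system: GST-NR2E3 and biotin-RetCOR proteins | Quantity: 1.35 nM GST-tagged NR2E3 final | Medium: Tris pH 7.5 | Also added: 7 nM biotin-RetCOR | Dosing: Compound at 4.8 µM, single dose | Timing: 5 h at 4 °C | Detection: Time-resolved FRET | Read-out basis: Percent inhibition | Benchmarks: Biotin wells as high control, 0.6% DMSO wells as low control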
# PG9 bind confirm = PG9 antibody binding, confirmed | hit rate 90% among 1,500 | AID 651571 | inhibition, % at 6.7 µM | TR-FRET PG9 antibody binding, biochemical | shares compounds with PG9 binder; in the data active = inhibition above about 9%
# PGV04 counter = PGV04 control antibody binding, counter-screen | shares compounds with PG9 binder | TR-FRET PGV04 antibody-gp120 binding, biochemical | inhibition, % at 6.7 µM | hit rate 95% among 1,500; in the data active = inhibition above about 9.5%
# PG9 bind DR = PG9 antibody binding, dose response. TR-FRET PG9 antibody-gp120 binding inhibition. 95 tested, under 10 active. shares compounds with PG9 binder. IC50, µM; in the data active = IC50 below about 10 µM
# PGV04 binding DR = binds control antibody PGV04 in PG9 counter-screen; IC50, µM; hit rate 20% among 95; shares compounds with PG9 binder; TR-FRET binding to control antibody PGV04
# PG126 DR counter = PG126 binding, dose response counter-screen | shares compounds with PG9 binder | TR-FRET binding to antibody PG126, counterscreen | IC50, µM | hit rate 20% among 95
# NR1D1 mod conf = Rev-erb alpha (human) modulation, hit confirmation | Rev-erb alpha FITC-DNA binding, fluorescence polarization, 90 min | AID 1259319 | activation, % at 25 µM | hit rate 61% among 3,000 | shares compounds with NR1D1 modulator;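 active = activation at or above a set limit, or at least 3 SD above the negative control mean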;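 also: 0% = 35 nM protein with DMSO and 100% = 750 nM protein high control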
# RORg counter = RORgamma DNA-binding activity, dose-response counter-screen; shares compounds with NR1D1 modulator; purified RORgamma protein-FITC-DNA binding, fluorescence polarization; IC50, µM; hit rate 8% among 910; AID 1259320;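 active = Compounds whose fitted half-maximal concentration for disrupting protein-DNA binding is below 10 micromolar; the record names Rev-erb in its text, so the target is in doubt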
# * = called active by the depositor; i = inactive; x = no result shown. Rule as the data show it, unless noted: active = IC50 below about 9 µM; inactive = the rest.
SMILES,SKN-1 block,NR2E3 ag-1,NR1D1 modulator,MT1-MMP act inh,PG9 binder,NR2E3 ag-2,PG9 bind confirm,PGV04 counter,NR1D1 mod conf,others
O=C(Nc1ccc(N2CCN(C(=O)c3ccco3)CC2)c(Cl)c1)c1cc2ccccc2o1,29,55,3,-35,0,0,x,x,x,
N#Cc1c(N)nc2c3c(sc(=N)c2c1N)NC(=O)CC3c1ccccc1 (stereo unspecified),21,-13,29*,-12,57*,8,55*,71*,41*,RORg counter=>40
O=C(CSc1cccc[n+]1[O-])N1CCCCCC1,12,-7,-3,-2,-1,-1,x,x,x,
Cc1sc2ncnc(N3CCC(C(=O)Nc4ccc(C#N)cc4)CC3)c2c1C,3,-6,27*,-3,15*,-2,16*,10*,19*,PG9 bind DR=>67;PGV04 binding DR=8.4*;PG126 DR counter=8.7*
CC1CC(OC(=O)c2ccccc2)CC(C)(C)N1 (stereo unspecified),x,x,-1,x,x,x,x,x,x,
CCOC(=O)CSC1=C(C#N)C(c2ccc(Cl)cc2)CC(=O)N1 (stereo unspecified),12,-14,-10,-2,-1,-2,x,x,x,
C=CCNC(=O)c1ccc(-c2nc(-c3ccc(Cl)c(Cl)c3)cs2)cc1,-27,-36,-2,2,-2,0,x,x,x,
CCOC(=O)N1CCC(NC(=O)c2ccc3c(c2)sc2nc(-c4ccccc4)cn23)CC1,-13,-38,63*,-2,21*,-2,21*,38*,41*,
CCOc1ccccc1CNC(=O)C1CCN(c2nnc(C)c3c(C)n(-c4ccc(C)cc4)nc23)CC1,1,18,44*,-12,9.3*,-14,12*,33*,34*,RORg counter=>40
CCOC(=O)c1cc2sc(C)cc2n1CC(=O)NCCc1ccccc1,4,25,32*,-3,55*,-16,49*,53*,13,
CCOC(=O)C1CSCCS(=O)(=O)N1Cc1cccc(Cl)c1 (stereo unspecified),x,x,-6,x,0,x,x,x,x,
N#C/C(C(=O)NCc1ccco1)=C1/SC=C(c2ccccc2)N1c1ccccc1,-11,-1,38*,0,41*,-2,42*,59*,30*,
COc1ccc(-c2ccc(C#N)c(SCC(=O)NCCc3ccccc3)n2)cc1OC,0,0,x,1,x,-3,x,x,x,
CCOC(=O)CSc1nc2cc(OCC)ccc2cc1C#N,6,-114,83*,-10,28*,2,38*,58*,72*,RORg counter=>40
COC(=O)C1=C(C)N(C)C(=NCc2cccc(C(F)(F)F)c2)NC1c1cccc(F)c1 (stereo unspecified),x,x,5,x,-1,x,x,x,x,
Cc1ccc(-c2cc3ncc(C#N)c(N)n3n2)cc1,8,-74,47*,0,37*,17,48*,63*,12,
NC(=O)CSc1ncnc2c1oc1ccccc12,9,-6,-3,-1,-14,-1,x,x,x,
COC1=CC(=O)C[C@@H](C)C12Oc1c(Cl)c(OC)cc(OC)c1C2=O (stereo partly specified),x,x,-11,x,x,x,x,x,x,
Cc1nc(SCC(=O)Nc2ccc3c(c2)OCCO3)c2oc3ccccc3c2n1,0,-3,294*,2,33*,8,38*,24*,302*,PG9 bind DR=i;PGV04 binding DR=i;PG126 DR counter=i
O=C(CCCCn1c(=S)[nH]c2ccsc2c1=O)NCc1ccc2c(c1)OCO2,6,18,20*,0,15*,1,16*,28*,14,
CCc1ccc(NC(=O)CSc2nc3ncc(Br)cc3[nH]2)cc1,2,-41,59*,-2,11*,3,27*,38*,52*,RORg counter=i
CCOC(=O)CSc1nc(N)c(C#N)c(-c2ccc(OC)cc2)c1C#N,9,-21,76*,1,63*,1,68*,23*,55*,PG9 bind DR=7.6*;PGV04 binding DR=6.1*;PG126 DR counter=7*
N=C1C(c2nc3ccccc3s2)=C(O)CN1NC(=O)c1c[nH]c2ccccc12,1,-1,32*,6,12*,0,22*,39*,51*,RORg counter=>40
COC(=O)[C@@]12CCCCC=C1N(CCc1ccc(Cl)cc1)C(=O)[C@H]2CC(=O)NCC1CCCCC1,x,x,6,x,x,x,x,x,x,
CN1C(=O)CSC1=NC12CC3CC(CC(C3)C1)C2,9,-30,11,-2,2,-4,x,x,x,
SMILES,SKN-1 block,NR2E3 ag-1,NR1D1 modulator,MT1-MMP act inh,PG9 binder,NR2E3 ag-2,PG9 bind confirm,PGV04 counter,NR1D1 mod conf,others
C=CCn1c(SCC(=O)Nc2sccc2C#N)nc2sc(C)c(C)c2c1=O,6,8,97*,-2,11*,9,26*,44*,63*,RORg counter=>40
Cc1cccc2cc(C#N)c(SCC(=O)N3CCC(C)CC3)nc12,6,10,53*,-4,8.8*,-1,12*,16*,65*,RORg counter=i
CC(=O)N1CC(C)Sc2ccc(S(=O)(=O)NCCc3ccccc3)cc21 (stereo unspecified),4,48,4,1,3,1,x,x,x,
O=C(CSc1nc2nc3c(cc2c(=O)n1-c1ccccc1)CCCC3)Nc1ccccc1,18,-7,27*,-7,18*,0,31*,46*,20*,
O=C(COC(=O)c1cc(Br)ccc1O)Nc1cccnc1Cl,9,-28,66*,3,38*,3,13*,31*,39*,RORg counter=>40
COc1ccc2cc(C)c(SCC(=O)Nc3cc(C)on3)nc2c1,11,-4,109*,-6,34*,6,46*,64*,33*,RORg counter=i
O=c1sc(N2CCN(c3ccc(F)cc3)CC2)nc2ccsc12,6,-54,146*,-1,23*,-1,57*,83*,96*,RORg counter=>40
CCCS(=O)(=O)N1CCCC(C(=O)NCc2cccnc2)C1 (stereo unspecified),5,10,-8,3,1,0,x,x,x,
